In BindingDB's records for doi:10.1021/jm00019a014 (University of Ghent, 1995):

Experiments:
[1] = target: glycosomal glyceraldehyde-3-phosphate dehydrogenase (GAPDH); test: Inhibition of glyceraldehyde-3-phosphate dehydrogenase in Trypanosoma brucei
Outline: (§1)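 Enzyme sources: human erythrocyte GAPDH, glycosomal GAPDH from T. brucei, and glycosomal GAPDH from L. mexicana. IC50 is the inhibitor concentration at which 50% of enzyme activity remains. Poorly soluble compounds were not tested above their solubility limit, and the remaining activity at that level was recorded instead.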

[2] = target: glyceraldehyde-3-phosphate dehydrogenase (glycosomal GAPDH per title); test: TInhibition of glyceraldehyde-3-phosphate dehydrogenase in Leishmania mexicana; outline: as §1

| SMILES | IC50 [1] [mM] | IC50 [2] [mM] |
| --- | --- | --- |
| Nc1ncnc2c1ncn2C1OC(CO)C(O)C1NCc1ccccc1 (stereo unspecified) [5-(6-Amino-purin-9-yl)-4-benzylamino-2-hydroxymethyl-tetrahydro-furan-3-ol] | > 10 | > 10 |
| COc1cccc(C(=O)NC2C(O)C(CO)OC2n2cnc3c(N)nc(C)nc32)c1 (stereo unspecified) [N-[2-(6-Amino-2-methyl-purin-9-yl)-4-hydroxy-5-hydroxymethyl-tetrahydro-furan-3-yl]-3-methoxy-benzamide] | > 10 | > 10 |
| CC(C)COC(=O)NC1C(O)C(CO)OC1n1cnc2c(N)ncnc21 (stereo unspecified) [[2-(6-Amino-purin-9-yl)-4-hydroxy-5-hydroxymethyl-tetrahydro-furan-3-yl]-carbamic acid isobutyl ester] | > 10 | > 10 |
